Laboratory results: the RNAGym collection of RNA variant scans (doi:10.1038/nmeth.2970)

B1: NELF-E aptamer (parent)
chain: CCCAACGACUGCCGAGCGAGAUUACGCUUGAGCGCCCCACUGAGGAUGCCCACGGGCGAUUGGGGCACGG

Variants of: B1
Assay: HiTS-RAP
Details: with NELF-E (Drosophila)
How it was run: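 Aptamer DNA templates bearing a T7 promoter and a ter site were sequenced on an Illumina GAIIx flowcell. T7 RNA polymerase then transcribed them in situ, and GST-Tus halted transcription over 30 minutes at 37°C. After a 30-minute room-temperature equilibration with NELF-E-mOrange at 0.064 to 1000 nM in HEPES binding buffer, clusters were imaged, using only the first binding curve. Intensities normalised to sequencing intensity were averaged per sequence and fitted with weighted Hill fits to give Kd, retaining only fits whose variance stayed under 1,000,000.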

Variant | Kd [nM]
CCCAACGACGGCCGAGCGAGAUUACGCUUGAGCGCCCCACUGAGGAUGCCCGCGGGCGAUUGGGGCACGG [U10G A52G] | 4.22
CCCAACGACUGCCGAGCGAGAUGACGCUUGAGCGCCCCACUGAGGAUGCCCACGGGUGAUUGGGGCACGG [U23G C57U] | 5.72
CCCAACGUCUGCCGAGCGAGAUUACGCUUGAGCGCCCCACUGAGGAUGCCCACGGGCGAUUGUGGCACGG [A8U G63U] | 11.1
CCCAAGGACUGCCGAGCGAGAUUACGCUUGAGCGCCCCACUGAGGAUGCGCACGGGCGAUUGGGGCACGG [C6G C50G] | 5.53
CCCAACGACUUCCGAGCGAGAUUACGCUUGAGCGCCCCACUGAGGAUGCCCAUGGGCGAUUGGGGCACGG [G11U C53U] | 3.96
CCCAACGACUGCCGAGCGAGAUUACGCUGUAGCGCCCCACUGAGGAUGCCCACGGGCGAUUGGGGCACGG [U29G G30U] | 5.81
CCCAACGACGGCCGAGCGAGAUUACGCUUGAGCGCCCCACUGAGGAUUCCCACGGGCGAUUGGGGCACGG [U10G G48U] | 6.92
CCCAUCGACUGCCGAGCGAGAUUACGCUUGAGCGCCCCACUGAGGAUGCCCGCGGGCGAUUGGGGCACGG [A5U A52G] | 7.25
CCCAACGACUGCCGAGCGAGAUUACUCUUGAGCGCCCCACUGAGGAUGCCCACGGGCGAUUGGGGCACGG [G26U] | 5.53
CCCAACGACUGGCGAGCGAGAUUACGCUUGAGCGCCCCACUGAGGAUGCCCACGGGCGGUUGGGGCACGG [C12G A59G] | 57.4
CCCAAAGACUGGCGAGCGAGAUUACGCUUGAGCGCCCCACUGAGGAUGCCCACGGGCGAUUGGGGCACGG [C6A C12G] | 6.54
CCCAACGACUGCCGAGCGAGAUGACGCUUGAGCGCCCCACUGAGGAUGCCCACAGGCGAUUGGGGCACGG [U23G G54A] | 14.4
CCCAACGACUGCCGAGGCAGAUUACGCUUGAGCGCCCCACUGAGGAUGCCCACGGGCGAUUGGGGCACGG [C17G G18C] | 6.41
CCCGACGACUGCCGAACGAGAUUACGCUUGAGCGCCCCACUGAGGAUGCCCACGGGCGAUUGGGGCACGG [A4G G16A] | 6.14
CGCAACGACUGCCGAGCGAGAUUACGCUUGAGCGCCCCACUGAGGAUGCCCACGGGCGAUUGGGGCACGG [C2G] | 5.3
CCCAACGACUGCCGAGCGGGAUUACGCUUGAGCGCCCCUCUGAGGAUGCCCACGGGCGAUUGGGGCACGG [A19G A39U] | 31.1
CCCAACGACUGCCGAGCGAGAUUAUGCUUGAGCGCCCCACUGAGGAUGCCCACGGGCGAUUGGGGCACGG [C25U] | 5.19
CCCAACGACUGCCGAGCGAGAUUACGCUGGAGCGCCCCACUGAGGAUGCCCACGGGCGAUCGGGGCACGG [U29G U61C] | 59.2
CCCAACGACUGCCGAGCGAGAUUACGCUUGAGCGCCCCACGGAGGAUGCCCACGGACGAUUGGGGCACGG [U41G G56A] | 5.81

Variant | Kd [nM]
CCCUACGACUGCCGAGCGAGAUUACGCUUGAGCGCCCCGCUGAGGAUGCCCACGGGCGAUUGGGGCACGG [A4U A39G] | 10.9
CCCAGCGACUGCCGAGCGAGUUUACGCUUGAGCGCCCCACUGAGGAUGCCCACGGGCGAUUGGGGCACGG [A5G A21U] | 6.3
CCCGACGACUGCCGAGCGAGAUUACGCUAGAGCGCCCCACUGAGGAUGCCCACGGGCGAUUGGGGCACGG [A4G U29A] | 5.44
CCCAACGACUGCCGAGCGAGAUGACGCUUGAGCGCGCCACUGAGGAUGCCCACGGGCGAUUGGGGCACGG [U23G C36G] | 5.58
CCCGACGACUGCCGAGCGAGAUUACGCUUGAGCGCCCCACUGAGAAUGCCCACGGGCGAUUGGGGCACGG [A4G G45A] | 85.6
CCCAACGAGUGCCGAGCGAGAUUACGCUUGAGCGGCCCACUGAGGAUGCCCACGGGCGAUUGGGGCACGG [C9G C35G] | 7.59
CCCAAGGACUGCGGAGCGAGAUUACGCUUGAGCGCCCCACUGAGGAUGCCCACGGGCGAUUGGGGCACGG [C6G C13G] | 5.09
CCCAACGACUGCCCAGCGAGAUUACGCUGGAGCGCCCCACUGAGGAUGCCCACGGGCGAUUGGGGCACGG [G14C U29G] | 5.67
CCCAAGGACUGCCGAGCGAGAUUACGCUUGAGCGCCCCAUUGAGGAUGCCCACGGGCGAUUGGGGCACGG [C6G C40U] | 70.3
CCCAACGGCUGCCGAGCGAUAUUACGCUUGAGCGCCCCACUGAGGAUGCCCACGGGCGAUUGGGGCACGG [A8G G20U] | 6.35
CCCAAGGACUGCCGAGCGAGAUUACGCUUGAGCGCCCCACUGAGGAGGCCCACGGGCGAUUGGGGCACGG [C6G U47G] | 6.93
CCCAACGGCUGCCGAGCGAGAUUACGCUUGAGCGCCCCACUGUGGAUGCCCACGGGCGAUUGGGGCACGG [A8G A43U] | 63.6
CCCGACGACUGCCGAGCGAGAUUACGCUUGAGCGCCCCACUGGGGAUGCCCACGGGCGAUUGGGGCACGG [A4G A43G] | 22.2
CCCAACGACUGCCGAGCGAGAUUACGCUUGAGCGCCCCACUGAGGAUGCCCAAGGGCGAUUGGGGCACGG [C53A] | 4.92
CCCAACGACUGUCGAUCGAGAUUACGCUUGAGCGCCCCACUGAGGAUGCCCACGGGCGAUUGGGGCACGG [C12U G16U] | 5.76
CCCGACGACUGCCGAGCGAGAUUAUGCUUGAGCGCCCCACUGAGGAUGCCCACGGGCGAUUGGGGCACGG [A4G C25U] | 6.15
CCCAACGUCUGCCGAGCGAGAUUACGCUUGAGCGCCCCACUGAGGUUGCCCACGGGCGAUUGGGGCACGG [A8U A46U] | 43.1
CCCAACGACGGCCGAGCGAGAUUACGCUUGAGCGCCCCACUGAGGAUGACCACGGGCGAUUGGGGCACGG [U10G C49A] | 20.2
CCCAACGAUUGCCGAGGGAGAUUACGCUUGAGCGCCCCACUGAGGAUGCCCACGGGCGAUUGGGGCACGG [C9U C17G] | 6.19
